Experiments:
Calf thymus DNA [1] = experiment: Dimer binding constant for DNA of calf thymus at pH 5.; format: nucleic-acid assay; details: Bos taurus
Procedure, shortened: (§1)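 Fluorimetric competition: calf thymus DNA (B = 1.6 × 10⁻⁶ M base pairs) with ethidium dimer (6.4 × 10⁻⁷ M) equilibrated 24 h with varied dimer concentrations, 20 °C. Buffers: 0.2 M sodium acetate pH 5, or 0.1 M NaCl/0.1 M Tris-HCl pH 7.4. Ex 540/em 610 nm. Displacement curve fitted to McGhee–von Hippel equations using n set by ethidium bromide competition, giving Kap.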

Calf thymus DNA [2] = experiment: Dimer binding constant for DNA of calf thymus at pH 7.4; format: nucleic-acid assay; details: Bos taurus; procedure, shortened: as §1
Calf thymus DNA [3] = experiment: Displacement of ethidium from DNA of calf thymus at pH 5; format: nucleic-acid assay; details: Bos taurus
Procedure, shortened: (§2)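 Ethidium dimer (6.4 × 10⁻⁷ M) pre-bound to calf thymus DNA (1.6 × 10⁻⁶ M base pairs), 24 h equilibration with competing dimer, 20 °C, in 0.2 M sodium acetate pH 5 or 0.1 M NaCl/0.1 M Tris-HCl pH 7.4. Fluorescence ex 540, em 610 nm. rf50 = ratio of total dimer to DNA base pairs displacing 50% of bound ethidium dimer.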

Calf thymus DNA [4] = experiment: Displacement of ethidium from DNA of calf thymus at pH 7.4; format: nucleic-acid assay; details: Bos taurus; procedure, shortened: as §2
Mus musculus [5] = experiment: Evaluated for the antitumor activity against L1210 Murine leukemia at optimum intraperitoneal dose 0.8 of the MTD
Mus musculus [6] = experiment: Evaluated for the antitumor activity against L1210 Murine leukemia at optimum intraperitoneal dose 0.2 of the MTD
Mus musculus [7] = experiment: Evaluated for the antitumor activity against L1210 Murine leukemia at optimum intraperitoneal dose 0.5 of the MTD
Mus musculus [8] = experiment: Evaluated for the antitumor activity against L1210 Murine leukemia at optimum intraperitoneal dose 0.25 of the MTD
Mus musculus [9] = experiment: Evaluated for the antitumor activity against L1210 Murine leukemia at optimum intraperitoneal dose 0.4 of the MTD

Question: `COc1ccc2[nH]c3ccc4cc[n+](CCN(C)CCCCCN(C)CC[n+]5ccc6ccc7[nH]c8ccc(OC)cc8c7c6c5)cc4c3c2c1` was tested. Which K app (Calf thymus DNA [1]) did it give?
Answer: 1e+08

Question: And the K app (Calf thymus DNA [2])?
Answer: 8e+06

Question: And the rf50 (Calf thymus DNA [3])?
Answer: 0.8

Question: And the rf50 (Calf thymus DNA [4])?
Answer: 8.4

Question: Which K app (Calf thymus DNA [1]) does the source give for `COc1ccc2c(c1)c1c3c[n+](CCN4CCC(C5CCN(CC[n+]6ccc7ccc8c(c7c6)c6cc(OC)ccc6n8C)CC5)CC4)ccc3ccc1n2C.[Cl-].[Cl-]` here?
Answer: 3e+08

Question: What about the K app (Calf thymus DNA [2]) of the same compound?
Answer: 2e+07

Question: What about the rf50 (Calf thymus DNA [3]) of the same compound?
Answer: 0.4

Question: And the rf50 (Calf thymus DNA [4])?
Answer: 0.72

Question: And the T/C (Mus musculus [5])?
Answer: 155%

Question: How did the K app (Calf thymus DNA [1]) turn out when `COc1ccc2[nH]c3c(C)c4cc[n+](CCN5CCC(C6CCN(CC[n+]7ccc8c(C)c9[nH]c%10ccc(OC)cc%10c9c(C)c8c7)CC6)CC5)cc4c(C)c3c2c1` was run?
Answer: 2e+08

Question: And the K app (Calf thymus DNA [2])?
Answer: 1e+06

Question: `Oc1ccc2[nH]c3ccc4c[n+](CCN5CCC(C6CCN(CC[n+]7ccc8c(ccc9[nH]c%10ccc(O)cc%10c98)c7)CC6)CC5)ccc4c3c2c1` was tested. Which K app (Calf thymus DNA [1]) did it give?
Answer: 2e+08

Question: And the K app (Calf thymus DNA [2])?
Answer: 500000

Question: What about the rf50 (Calf thymus DNA [3]) of the same compound?
Answer: 0.5

Question: What about the rf50 (Calf thymus DNA [4]) of the same compound?
Answer: 13

Question: With `COc1ccc2[nH]c3ccc4c[n+](CCN5CCC(C6CCN(CC[n+]7ccc8c(ccc9[nH]c%10ccc(OC)cc%10c98)c7)CC6)CC5)ccc4c3c2c1.[Cl-].[Cl-]` as the compound, how does the K app (Calf thymus DNA [1]) read?
Answer: 5e+08

Question: What about the K app (Calf thymus DNA [2]) of the same compound?
Answer: 3e+06

Question: And the rf50 (Calf thymus DNA [3])?
Answer: 0.32

Question: What about the rf50 (Calf thymus DNA [4]) of the same compound?
Answer: 3.4

Question: What about the T/C (Mus musculus [6]) of the same compound?
Answer: 130%

Question: For `Cc1c2cc[n+](CCN3CCC(C4CCN(CC[n+]5ccc6c(C)c7[nH]c8ccc(O)cc8c7c(C)c6c5)CC4)CC3)cc2c(C)c2c1[nH]c1ccc(O)cc12`, which K app (Calf thymus DNA [1]) is on record?
Answer: 1e+08

Question: What about the K app (Calf thymus DNA [2]) of the same compound?
Answer: 1e+06

Question: Which K app (Calf thymus DNA [1]) does the source give for `COc1ccc2[nH]c3ccc4cc[n+](CCCCCCCCCC[n+]5ccc6ccc7[nH]c8ccc(OC)cc8c7c6c5)cc4c3c2c1.[Br-].[Br-]` here?
Answer: 3e+06

Question: And the K app (Calf thymus DNA [2])?
Answer: 3e+06

Question: And the rf50 (Calf thymus DNA [3])?
Answer: 2.4

Question: What about the rf50 (Calf thymus DNA [4]) of the same compound?
Answer: 3

Question: And the T/C (Mus musculus [7])?
Answer: 124%

Question: For `COc1ccc2c(c1)c1c3c[n+](CCN4CCCCC4)ccc3ccc1n2C`, which K app (Calf thymus DNA [1]) is on record?
Answer: 1.8e+06

Question: What about the K app (Calf thymus DNA [2]) of the same compound?
Answer: 300000

Question: What about the rf50 (Calf thymus DNA [3]) of the same compound?
Answer: 9.5

Question: And the rf50 (Calf thymus DNA [4])?
Answer: 20

Question: Which K app (Calf thymus DNA [1]) does the source give for `[Cl-].[Cl-].c1ccc2c(c1)[nH]c1ccc3cc[n+](CCN4CCC(C5CCN(CC[n+]6ccc7ccc8[nH]c9ccccc9c8c7c6)CC5)CC4)cc3c12` here?
Answer: 3e+08

Question: What about the K app (Calf thymus DNA [2]) of the same compound?
Answer: 5e+06

Question: And the rf50 (Calf thymus DNA [3])?
Answer: 0.4

Question: And the rf50 (Calf thymus DNA [4])?
Answer: 1.4

Question: What about the T/C (Mus musculus [7]) of the same compound?
Answer: 121%

Question: Which results are given for `COc1ccc2[nH]c3ccc4cc[n+](CCN5CCC(C6CCN(CC[n+]7ccc8ccc9[nH]c%10ccc(OC)cc%10c9c8c7)CC6)CC5)cc4c3c2c1.[Cl-].[Cl-]` [DITERCALINIUM CHLORIDE]?
Answer: K app (Calf thymus DNA [1]): 5e+08; K app (Calf thymus DNA [2]): 1e+07; rf50 (Calf thymus DNA [3]): 0.32; rf50 (Calf thymus DNA [4]): 0.96; T/C (Mus musculus [8]): 216%

Question: Which K app (Calf thymus DNA [1]) does the source give for `COc1ccc2[nH]c3ccc4cc[n+](CCN5CCC(CCCC6CCN(CC[n+]7ccc8ccc9[nH]c%10ccc(OC)cc%10c9c8c7)CC6)CC5)cc4c3c2c1` here?
Answer: 1e+09

Question: What about the K app (Calf thymus DNA [2]) of the same compound?
Answer: 4e+06

Question: And the rf50 (Calf thymus DNA [3])?
Answer: 0.25

Question: What about the rf50 (Calf thymus DNA [4]) of the same compound?
Answer: 2.24

Question: Which K app (Calf thymus DNA [1]) does the source give for `COc1ccc2c(c1)c1c3cc[n+](CCN4CCC(C5CCN(CC[n+]6ccc7c(ccc8c7c7cc(OC)ccc7n8C)c6)CC5)CC4)cc3ccc1n2C` here?
Answer: 5e+08

Question: What about the K app (Calf thymus DNA [2]) of the same compound?
Answer: 6e+06

Question: And the rf50 (Calf thymus DNA [3])?
Answer: 0.32

Question: What about the rf50 (Calf thymus DNA [4]) of the same compound?
Answer: 1.2

Question: Which results are given for `Oc1ccc2[nH]c3ccc4cc[n+](CCN5CCC(C6CCN(CC[n+]7ccc8ccc9[nH]c%10ccc(O)cc%10c9c8c7)CC6)CC5)cc4c3c2c1.[Cl-].[Cl-]`?
Answer: K app (Calf thymus DNA [1]): 5e+08; K app (Calf thymus DNA [2]): 1e+07; rf50 (Calf thymus DNA [3]): 0.32; rf50 (Calf thymus DNA [4]): 1.2; T/C (Mus musculus [9]): 157%

Question: With `COc1ccc2[nH]c3ccc4cc[n+](CC(O)CN5CCC(C6CCN(CC(O)C[n+]7ccc8ccc9[nH]c%10ccc(OC)cc%10c9c8c7)CC6)CC5)cc4c3c2c1` (stereo not drawn) as the compound, how does the K app (Calf thymus DNA [1]) read?
Answer: 1e+09

Question: And the K app (Calf thymus DNA [2])?
Answer: 2e+07

Question: What about the rf50 (Calf thymus DNA [3]) of the same compound?
Answer: 0.24

Question: And the rf50 (Calf thymus DNA [4])?
Answer: 0.72

Source: ChEMBL document CHEMBL1121363, “DNA intercalating compounds as potential antitumor agents. 2. Preparation and properties of 7H-pyridocarbazole dimers” (1980)
